Test results as given in ChEMBL document CHEMBL1155167, “Fluoroquinolone resistance in atypical pneumococci and oral streptococci: evidence of horizontal gene transfer of fluoroquinolone resistance determinants from Streptococcus pneumoniae” (2007).
≈ marks a conversion by molar mass, not a printed value.

How the values were obtained:
Streptococcus pneumoniae [1] = experiment: Antimicrobial activity against atypical Streptococcus pneumoniae L25 with parC Lys137Asn mutation by broth dilution method
Streptococcus pneumoniae [2] = experiment: Antimicrobial activity against atypical Streptococcus pneumoniae L27 with parC Ser52Gly, Asn91Asp, Glu135Asp mutation by broth dilution method
Streptococcus pneumoniae [3] = experiment: Antimicrobial activity against atypical Streptococcus pneumoniae L11 with parC Ser52Gly, Asn91Asp, Glu135Asp mutation by broth dilution method
Streptococcus oralis [4] = experiment: Antimicrobial activity against Streptococcus oralis ATCC 10557 with gyrA Ser114Gly, and parC Ser52Gly, Asn91Asp mutation by broth dilution method; assay type: functional
Outline: (§1)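 Ciprofloxacin and levofloxacin MICs were determined by broth dilution following CLSI (formerly NCCLS) guidance. S. pneumoniae ATCC 6303 and ATCC 49619 served as control strains. Reference strains were S. mitis ATCC 49456 and S. oralis ATCC 10557. The clinical isolates came from patients at a Hong Kong teaching hospital.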

Streptococcus oralis [5] = experiment: Antimicrobial activity against Streptococcus oralis HK575 with gyrA Ser114Gly, Leu155Val and parC Ser52Gly, Asn91Asp, Pro140Ser mutation by broth dilution method; assay type: functional; outline: as §1
Streptococcus oralis [6] = experiment: Antimicrobial activity against Streptococcus oralis HK232 with gyrA Ser114Gly, and parC Ser52Gly, Asn91Asp mutation by broth dilution method; assay type: functional; outline: as §1
Streptococcus oralis [7] = experiment: Antimicrobial activity against Streptococcus oralis HK417 with gyrA Ser114Gly, and parC Ser52Gly, Asn91Asp mutation by broth dilution method; assay type: functional; outline: as §1
Streptococcus oralis [8] = experiment: Antimicrobial activity against Streptococcus oralis HK496 with gyrA Ser114Gly, and parC Ser52Gly, Asn91Asp mutation by broth dilution method; assay type: functional; outline: as §1
Streptococcus oralis [9] = experiment: Antimicrobial activity against Streptococcus oralis HK553 with gyrA Ser114Gly, and parC Ser52Gly, Asn91Asp mutation by broth dilution method; assay type: functional; outline: as §1
Streptococcus oralis [10] = experiment: Antimicrobial activity against Streptococcus oralis HK62 with gyrA Ser114Gly, and parC Ser52Gly, Asn91Asp mutation by broth dilution method; assay type: functional; outline: as §1
Streptococcus oralis [11] = experiment: Antimicrobial activity against Streptococcus oralis HK122 with gyrA Ser114Gly, and parC Ser52Gly, Asn91Asp mutation by broth dilution method; assay type: functional; outline: as §1
Streptococcus oralis [12] = experiment: Antimicrobial activity against Streptococcus oralis HK123 with gyrA Ser114Gly, and parC Ser52Gly, Asn91Asp mutation by broth dilution method; assay type: functional; outline: as §1
Streptococcus oralis [13] = experiment: Antimicrobial activity against Streptococcus oralis HK271 with gyrA Ser114Gly, and parC Ser52Gly, Asn91Asp mutation by broth dilution method; assay type: functional; outline: as §1
Streptococcus oralis [14] = experiment: Antimicrobial activity against Streptococcus oralis HK300 with gyrA Ser114Gly, and parC Ser52Gly, Asn91Asp mutation by broth dilution method; assay type: functional; outline: as §1
Streptococcus oralis [15] = experiment: Antimicrobial activity against Streptococcus oralis HK312 with gyrA Ser114Gly, and parC Ser52Gly, Asn91Asp mutation by broth dilution method; assay type: functional; outline: as §1
Streptococcus oralis [16] = experiment: Antimicrobial activity against Streptococcus oralis HK51with gyrA Ser114Gly, and parC Ser52Gly, Asn91Asp mutation by broth dilution method; assay type: functional; outline: as §1
Streptococcus oralis [17] = experiment: Antimicrobial activity against Streptococcus oralis HK299 with gyrA Ser114Gly, and parC Ser52Gly, Asn91Asp mutation by broth dilution method; assay type: functional; outline: as §1
Streptococcus oralis [18] = experiment: Antimicrobial activity against Streptococcus oralis HK579 with gyrA Ser114Gly, and parC Ser52Gly, Asn91Asp mutation by broth dilution method; assay type: functional; outline: as §1
Streptococcus oralis [19] = experiment: Antimicrobial activity against Streptococcus oralis HK587 with gyrA Ser114Gly, and parC Ser52Gly, Asn91Asp mutation by broth dilution method; assay type: functional; outline: as §1
Streptococcus oralis [20] = experiment: Antimicrobial activity against Streptococcus oralis HK386 with gyrA Ser114Gly, and parC Ser52Gly, Asn91Asp mutation by broth dilution method; assay type: functional; outline: as §1
Streptococcus oralis [21] = experiment: Antimicrobial activity against Streptococcus oralis HK619 with gyrA Ser114Gly, and parC Ser52Gly, Asn91Asp mutation by broth dilution method; assay type: functional; outline: as §1
Streptococcus oralis [22] = experiment: Antimicrobial activity against Streptococcus oralis HK816 with gyrA Ser81Leu, Ser114Gly and parC Ser52Gly, Ser79Tyr, Asn91Asp mutation by broth dilution method; assay type: functional; outline: as §1
Streptococcus oralis [23] = experiment: Antimicrobial activity against Streptococcus oralis HK754 with gyrA Ser81Leu, Ser114Gly, gyrB Ser494Thr, parC Ser52Gly, Asp83Tyr, Asn91Asp and parE Arg447Ser mutation by broth dilution method; assay type: functional; outline: as §1
Streptococcus mitis [24] = experiment: Antimicrobial activity against Streptococcus mitis ATCC 49456 with gyrA Ser114Gly, and parC Ser52Gly, Asn91Asp, Glu135Asp mutation by broth dilution method; assay type: functional; outline: as §1
Streptococcus mitis [25] = experiment: Antimicrobial activity against Streptococcus mitis HK260 with gyrA Ser114Gly, and parC Ser52Gly, Asn91Asp mutation by broth dilution method; assay type: functional; outline: as §1
Streptococcus mitis [26] = experiment: Antimicrobial activity against Streptococcus mitis HK141 with gyrA Ser114Gly, and parC Ser52Gly, Asn91Asp mutation by broth dilution method; assay type: functional; outline: as §1
Streptococcus mitis [27] = experiment: Antimicrobial activity against Streptococcus mitis HK188 with gyrA Ser114Gly, and parC Ser52Gly, Asn91Asp, Glu135Asp mutation by broth dilution method; assay type: functional; outline: as §1
Streptococcus mitis [28] = experiment: Antimicrobial activity against Streptococcus mitis HK651 with gyrA Ser114Gly, and parC Ser52Gly, Asn91Asp mutation by broth dilution method; assay type: functional; outline: as §1
Streptococcus mitis [29] = experiment: Antimicrobial activity against Streptococcus mitis HK137453 with gyrA Ser114Gly, and parC Ser52Gly, Asn91Asp mutation by broth dilution method; assay type: functional; outline: as §1

O=C(O)c1cn(C2CC2)c2cc(N3CCNCC3)c(F)cc2c1=O [CIPROFLOXACIN]
MIC (Streptococcus pneumoniae [1]): 4 µg/mL (≈ 12.1 µM)
MIC (Streptococcus pneumoniae [2]): 4 µg/mL (≈ 12.1 µM)
MIC (Streptococcus pneumoniae [3]): 8 µg/mL (≈ 24.1 µM)
MIC (Streptococcus oralis [4]): 2 µg/mL (≈ 6.04 µM)
MIC (Streptococcus oralis [5]): 1 µg/mL (≈ 3.02 µM)
MIC (Streptococcus oralis [6]): 2 µg/mL (≈ 6.04 µM)
MIC (Streptococcus oralis [7]): 2 µg/mL (≈ 6.04 µM)
MIC (Streptococcus oralis [8]): 2 µg/mL (≈ 6.04 µM)
MIC (Streptococcus oralis [9]): 2 µg/mL (≈ 6.04 µM)
MIC (Streptococcus oralis [10]): 4 µg/mL (≈ 12.1 µM)
MIC (Streptococcus oralis [11]): 4 µg/mL (≈ 12.1 µM)
MIC (Streptococcus oralis [12]): 4 µg/mL (≈ 12.1 µM)
MIC (Streptococcus oralis [13]): 4 µg/mL (≈ 12.1 µM)
MIC (Streptococcus oralis [14]): 4 µg/mL (≈ 12.1 µM)
MIC (Streptococcus oralis [15]): 4 µg/mL (≈ 12.1 µM)
MIC (Streptococcus oralis [16]): 4 µg/mL (≈ 12.1 µM)
MIC (Streptococcus oralis [17]): 4 µg/mL (≈ 12.1 µM)
MIC (Streptococcus oralis [18]): 4 µg/mL (≈ 12.1 µM)
MIC (Streptococcus oralis [19]): 4 µg/mL (≈ 12.1 µM)
MIC (Streptococcus oralis [20]): 4 µg/mL (≈ 12.1 µM)
MIC (Streptococcus oralis [21]): 4 µg/mL (≈ 12.1 µM)
MIC (Streptococcus oralis [22]): 32 µg/mL (≈ 96.6 µM)
MIC (Streptococcus oralis [23]): 128 µg/mL (≈ 386 µM)
MIC (Streptococcus mitis [24]): 1 µg/mL (≈ 3.02 µM)
MIC (Streptococcus mitis [25]): < 0.5 µg/mL
MIC (Streptococcus mitis [26]): 1 µg/mL (≈ 3.02 µM)
MIC (Streptococcus mitis [27]): 1 µg/mL (≈ 3.02 µM)
MIC (Streptococcus mitis [28]): 1 µg/mL (≈ 3.02 µM)
MIC (Streptococcus mitis [29]): 2 µg/mL (≈ 6.04 µM)
